Results from ChEMBL document CHEMBL1123661, “Structural alterations that differentially affect the mutagenic and antitrichomonal activities of 5-nitroimidazoles” (J Med Chem, 1987).
≈ marks a conversion by molar mass, not a printed value.

Key:
Tritrichomonas suis = experiment: In vitro anti-trichomonal activity against Trichomonas foetus-Ortho strain-2.; type: functional; settings: read-out: ED50 (the source's name)
Method in brief: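 Trichomonas foetus Ortho strain 2 was grown in Diamond's medium with gentamycin (24 μg/mL) and 10% calf serum. 2×10^6 trichomonads were added to 1.8 mL medium. Compound was given in water or Me₂SO (final ≤1%, with solvent controls) over a range bracketing the EC₅₀. Motile survivors were counted after 24 h at 37 °C. The value is the mean of two or three determinations.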

[1] = system: Salmonella typhimurium TA100; experiment: The Mutagenicity in Salmonella typhimurium TA100 relative to Ronidazole.
[2] = Safety index.; type: toxicity; settings: read-out: Safety index
Method in brief: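 Index derived as [(ED₅₀ of reference × mutagenicity of reference)]/(ED₅₀ × mutagenicity), using the antitrichomonal ED₅₀ and the TA100 mutagenicity (relative to reference) measured here.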

[3] = system: Salmonella typhimurium TA100; experiment: The Mutagenicity was determined in Salmonella typhimurium TA100 relative to compound 20; ND means not detectable

| SMILES | EC50 (Tritrichomonas suis) | Mutagenicity [1] | selectivity ratio [2] | Mutagenicity [3] |
| --- | --- | --- | --- | --- |
| Cc1nc(CCOC(=O)C(C)(C)C)c([N+](=O)[O-])n1C | 11 µg/mL (≈ 40.8 µM) | 2.6% | 1.4 | – |
| Cc1nc(C)n(C)c1[N+](=O)[O-] | 32 µg/mL (≈ 206 µM) | 0.4% | 3.1 | – |
| Cc1nc(Br)c([N+](=O)[O-])n1C | 0.75 µg/mL (≈ 3.41 µM) | 8% | 0.65 | – |
| Cn1c([N+](=O)[O-])cnc1CCO | – | 19% | – | – |
| Cn1c(-c2ccc(F)cc2)nc(CCO)c1[N+](=O)[O-] | 7.7 µg/mL (≈ 29 µM) | 8% | 0.65 | – |
| Cc1ncc([N+](=O)[O-])n1C [DIMETRIDAZOLE] | 0.3 µg/mL (≈ 2.13 µM) | 15% | 8.9 | – |
| Cn1c([N+](=O)[O-])cnc1COC(N)=O [RONIDAZOLE] | 0.4 µg/mL (≈ 2 µM) | 100% | 1 | – |
| Cc1nc(CCO)c([N+](=O)[O-])n1C | 2 µg/mL (≈ 10.8 µM) | 0.28% | 71 | – |
| Cc1nc(CCO)n(C)c1[N+](=O)[O-] | – | 0.8% | – | – |
| Cc1nc(COC(N)=O)n(C)c1[N+](=O)[O-] | 1 µg/mL (≈ 4.67 µM) | 2% | 20 | – |
| Cc1nc(-c2ccc(F)cc2)n(C)c1[N+](=O)[O-] | 10 µg/mL (≈ 42.5 µM) | 15% | 0.27 | – |
| Cn1c(CO)nc(CCO)c1[N+](=O)[O-] | 20 µg/mL (≈ 99.4 µM) | 1% | 2 | – |
| COc1cc(C(=O)OCCn2c([N+](=O)[O-])cnc2C)cc(OC)c1OC | 1.35 µg/mL (≈ 3.7 µM) | 12% | 2.5 | – |
| Cn1c([N+](=O)[O-])cnc1CO | 1.6 µg/mL (≈ 10.2 µM) | 16% | 1.6 | – |
| Cn1c([N+](=O)[O-])cnc1-c1ccc(F)cc1 | 0.25 µg/mL (≈ 1.13 µM) | 300% | 0.53 | – |
| CC(=O)Oc1cc(C(=O)OCc2ncc([N+](=O)[O-])n2C)cc(OC(C)=O)c1OC(C)=O | 2.35 µg/mL (≈ 5.4 µM) | 26% | 0.6 | – |
| Cc1nc(F)c([N+](=O)[O-])n1C | 14.5 µg/mL (≈ 91.1 µM) | – | – | Not detectable |
| Cc1ncc([N+](=O)[O-])n1CCO [METRONIDAZOLE] | 0.4 µg/mL (≈ 2.34 µM) | – | – | – |
| Cc1nc(C)n(CCO)c1[N+](=O)[O-] | 21.5 µg/mL (≈ 116 µM) | 0.3% | 6.2 | – |
| CC(=O)OCCc1nc(C)n(C)c1[N+](=O)[O-] | 2.8 µg/mL (≈ 12.3 µM) | 1% | 14 | – |
| CC(=O)Oc1cc(C(=O)OCCn2c([N+](=O)[O-])cnc2C)cc(OC(C)=O)c1OC(C)=O | 6.6 µg/mL (≈ 14.7 µM) | 0.23% | 26 | – |
| CC(=O)Oc1cc(C(=O)OCCn2c([N+](=O)[O-])cnc2-c2ccc(F)cc2)cc(OC(C)=O)c1OC(C)=O | 3.9 µg/mL (≈ 7.37 µM) | 17% | 0.6 | – |
| Cn1cnc(F)c1[N+](=O)[O-] | 3.6 µg/mL (≈ 24.8 µM) | 16% | 0.7 | – |
